Test results reported in ChEMBL document CHEMBL2417498, “Design and synthesis of 6,7-methylenedioxy-4-substituted phenylquinolin-2(1H)-one derivatives as novel anticancer agents that induce apoptosis with cell cycle arrest at G2/M phase” (Bioorg Med Chem, 2013).
Activity calls are given as the source filed them. No cut-off for these calls is given here.

Key:
[1] = system: A498; assay: Cytotoxicity against human A498 cells after 48 hrs by MTT assay; type: functional, cell-based; conditions: A498, 48 h
Method in brief: (§1)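 Log-phase tumour cells grown in RPMI-1640 with 10% FBS, penicillin/streptomycin and 1% L-glutamine at 37 °C, 5% CO2. Cells treated with vehicle or a range of concentrations for 48 h. Growth measured by MTT reduction, absorbance at 570 nm. IC50 is the concentration giving 50% proliferation inhibition, from 3 independent experiments.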

[2] = Cytotoxicity against human H460 cells after 48 hrs by MTT assay; type: functional, cell-based; conditions: NCI-H460, 48 h; method in brief: as §1
[3] = Cytotoxicity against human Hep3B cells after 48 hrs by MTT assay; type: functional, cell-based, Hep 3B2
Method in brief: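 Detroit 551 normal skin cells and Hep 3B hepatoma cells grown in DMEM with 10% FBS, penicillin/streptomycin and 1% L-glutamine at 37 °C, 5% CO2. Log-phase cells treated with vehicle or a range of concentrations for 48 h. MTT reduction read at 570 nm. IC50 (50% proliferation inhibition) taken from 3 independent experiments.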

[4] = system: HL-60; assay: Cytotoxicity against human HL60 cells after 48 hrs by MTT assay; type: functional, cell-based; conditions: HL-60, 48 h; method in brief: as §1
[5] = Cytotoxicity against human 2774 cells after 48 hrs by MTT assay; type: functional, cell-based
[6] = system: HL-60; assay: Induction of apoptosis in human HL60 cells assessed as caspase3 cleavage at 0.25 to 1 uM by Western blot analysis; type: functional, cell-based
Method in brief: (§2)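 HL-60 cells treated 24 h at the indicated concentrations, harvested, lysed (30 min on ice, 12,000 g spin), protein by Bradford; samples run on 10% SDS-PAGE, transferred to nitrocellulose, immunodetected by chemiluminescence.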

[7] = system: HL-60; assay: Decrease in cyclin B1 expression in human HL60 cells at 0.25 to 1 uM after 24 hrs by Western blot analysis; type: functional, cell-based; method in brief: as §2
[8] = system: HL-60; assay: Decrease in CDK1 expression in human HL60 cells after 24 hrs by Western blot analysis; type: functional, cell-based; method in brief: as §2
[9] = system: HL-60; assay: Increase in cyclin B1 expression in human HL60 cells at 0.25 to 1 uM after 24 hrs by Western blot analysis; type: functional, cell-based; method in brief: as §2
[10] = Cell cycle arrest in human H460 cells assessed as accumulation at G2/M phase at 5 uM after 24 hrs by propidium iodide staining-based FACS analysis (reference value: 10.73%); type: functional; conditions: NCI-H460
Method in brief: (§3)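 H460 cells treated 24 h with 1.0, 2.5 or 5.0 µM; washed in PBS, fixed overnight in 70% ice-cold ethanol at −20 °C, stained 30 min in the dark with 0.1% Triton X-100, 0.2 mg/mL RNase and 20 µg/mL propidium iodide; DNA content by flow cytometry, phase distribution from histogram modelling.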

[11] = Cell cycle arrest in human H460 cells assessed as accumulation at G2/M phase at 1 uM after 24 hrs by propidium iodide staining-based FACS analysis (reference value: 10.73%); type: functional; conditions: NCI-H460; method in brief: as §3
[12] = Cell cycle arrest in human H460 cells assessed as accumulation at S phase at 5 uM after 24 hrs by propidium iodide staining-based FACS analysis (reference value: 43.08%); type: functional; conditions: NCI-H460; method in brief: as §3
[13] = Cell cycle arrest in human H460 cells assessed as accumulation at S phase at 2.5 uM after 24 hrs by propidium iodide staining-based FACS analysis (reference value: 43.08%); type: functional; conditions: NCI-H460; method in brief: as §3
[14] = Cell cycle arrest in human H460 cells assessed as accumulation at S phase at 1 uM after 24 hrs by propidium iodide staining-based FACS analysis (reference value: 43.08%); type: functional; conditions: NCI-H460; method in brief: as §3
[15] = Cell cycle arrest in human H460 cells assessed as accumulation at G0/G1 phase at 2.5 uM after 24 hrs by propidium iodide staining-based FACS analysis (reference value: 46.19%); type: functional; conditions: NCI-H460; method in brief: as §3
[16] = Cell cycle arrest in human H460 cells assessed as accumulation at sub G1 phase at 1 uM after 24 hrs by propidium iodide staining-based FACS analysis (reference value: 3.07%); type: functional; conditions: NCI-H460; method in brief: as §3
[17] = system: HL-60; assay: Cell cycle arrest in human HL60 cells assessed as accumulation at G2/M phase at 1 uM after 24 hrs by propidium iodide staining-based FACS analysis (reference value: 10.51%); type: functional
[18] = system: HL-60; assay: Cell cycle arrest in human HL60 cells assessed as accumulation at G2/M phase at 0.5 uM after 24 hrs by propidium iodide staining-based FACS analysis (reference value: 10.51%); type: functional
[19] = system: HL-60; assay: Cell cycle arrest in human HL60 cells assessed as accumulation at S phase at 1 uM after 24 hrs by propidium iodide staining-based FACS analysis (reference value: 49.69%); type: functional
[20] = system: HL-60; assay: Cell cycle arrest in human HL60 cells assessed as accumulation at S phase at 0.5 uM after 24 hrs by propidium iodide staining-based FACS analysis (reference value: 49.69%); type: functional
[21] = system: HL-60; assay: Cell cycle arrest in human HL60 cells assessed as accumulation at G0/G1 phase at 0.5 uM after 24 hrs by propidium iodide staining-based FACS analysis (reference value: 39.80%); type: functional
[22] = system: HL-60; assay: Cell cycle arrest in human HL60 cells assessed as accumulation at G0/G1 phase at 0.25 uM after 24 hrs by propidium iodide staining-based FACS analysis (reference value: 39.80%); type: functional
[23] = system: HL-60; assay: Cell cycle arrest in human HL60 cells assessed as accumulation at sub G1 phase at 0.5 uM after 24 hrs by propidium iodide staining-based FACS analysis (reference value: 0.35%); type: functional
[24] = system: HL-60; assay: Cell cycle arrest in human HL60 cells assessed as accumulation at sub G1 phase at 1.0 uM after 24 hrs by propidium iodide staining-based FACS analysis (reference value: 0.35%); type: functional
[25] = system: NCI-H460; assay: Induction of apoptosis in human H460 cells assessed as appearance of nuclear fragmentation at 1 to 5 uM after 24 hrs by Hoechst 33258 staining-based microscopy; type: functional, cell-based
Method in brief: (§4)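 H460 plated at 5×10⁴ cells/well and incubated 24 h with 1.0, 2.5 or 5.0 µM; stained with 5 µg/mL Hoechst 33258 for 10 min, washed twice in PBS, fixed in 4% paraformaldehyde 10 min at 25 °C; nuclei scored for chromatin condensation, fragmentation and apoptotic bodies by fluorescence microscopy; 0.1% DMSO control.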

[26] = system: NCI-H460; assay: Induction of apoptosis in human H460 cells assessed as appearance of apoptotic bodies at 1 to 5 uM after 24 hrs by Hoechst 33258 staining-based microscopy; type: functional, cell-based; method in brief: as §4
[27] = system: NCI-H460; assay: Induction of apoptosis in human H460 cells assessed as chromatin condensation at 1 to 5 uM after 24 hrs by Hoechst 33258 staining-based microscopy; type: functional, cell-based; method in brief: as §4
[28] = system: HL-60; assay: Induction of apoptosis in human HL60 cells assessed as appearance of apoptotic bodies at 0.25 to 1 uM after 24 hrs by Hoechst 33258 staining-based microscopy; type: functional, cell-based
Method in brief: (§5)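 HL-60 seeded at 1×10⁵ cells/well, treated 24 h with 0.25, 0.5 or 1.0 µM; nuclei stained 10 min with 5 µg/mL Hoechst 33258, PBS-washed twice, fixed 10 min in 4% PFA at 25 °C; apoptotic morphology imaged by fluorescence microscopy against 0.1% DMSO-treated cells.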

[29] = system: HL-60; assay: Induction of apoptosis in human HL60 cells assessed as chromatin condensation at 0.25 to 1 uM after 24 hrs by Hoechst 33258 staining-based microscopy; type: functional, cell-based; method in brief: as §5

`COc1ccc(-c2cc(=O)[nH]c3cc4c(cc23)OCO4)c(OC)c1` showed an IC50 [1] of 48000 nM, an IC50 [2] of 900 nM and an IC50 [3] of 1000 nM. The IC50 [4] was 400 nM, the IC50 [5] was 400 nM and the Activity [6] was “Active”. The Activity [7] was “Active”, the Activity [8] was “Dose-dependent effect” and the Activity [9] was “Active”. It also gave an Activity [10] of 68.2%, an Activity [11] of 54.4% and an Activity [12] of 22.4%. For the same compound, the Activity [13] was 18.8%, the Activity [14] was 44.1% and the Activity [15] was 9.6%. For the same compound, the Activity [16] was 10.8%, the Activity [17] was 40.54% and the Activity [18] was 25.02%. It also gave an Activity [19] of 46.99%, an Activity [20] of 30.16% and an Activity [21] of 44.82%. For the same compound, the Activity [22] was 41.36%, the Activity [23] was 27.86% and the Activity [24] was 19.65%. The Activity [25] was “Active”, the Activity [26] was “Active” and the Activity [27] was “Active”. The Activity [28] was “Active” and the Activity [29] was “Active”.
